Laboratory results reported in ChEMBL document CHEMBL4513216, “Probing the Open Global Health Chemical Diversity Library for Multistage-Active Starting Points for Next-Generation Antimalarials” (ACS Infect Dis, 2020).

Assay: Toxicity liver stage against HepG2, at 10uM
Type: cell-based
Design: test concentration 10 uM, cell line HepG2-A16-CD81EGFP
Conditions: human, HepG2-A16-CD81EGFP cells; read-out: INHIBITION
How it was run: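 Uninfected HepG2-A16-CD81EGFP cells, 3 × 10^3 per well, 1536-well, plated on prespotted compound at 10 μM final, parasite-free screening media added to match infected plates; puromycin 10 μM positive, DMSO 0.5% negative; run in parallel with 48 h PbLuc assay at 37 °C, 5% CO2; viability by CellTiter-Glo luminescence, normalized to controls.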

| Structure (SMILES) | cytotoxicity at 10 µM [%] |
| --- | --- |
| COc1ccc(CC(C)Nc2cccc(F)c2)cc1 (configuration not stated) | 5.82 |
| O=C1CC(c2ccc(O)cc2)c2c(c(C(=O)O)cn2-c2ccccc2)N1 (configuration not stated) | -4.99 |
| O=C(Cc1noc(C(=O)NCCO)n1)Nc1cccc(C(F)(F)F)c1 | 8.9 |
| Cn1ccc2ccc(C(=O)N3CCN(C(=O)OC(C)(C)C)CC3)cc21 | 18.1 |
| COCCn1c2c(ccc1=O)CCN(Cc1ccoc1)CC2 | -134 |
| Cc1ccc(N2CC3(CCN(C(=O)c4ccoc4)C3)C2)nn1 | -11.6 |
| Cc1cnc(C(=O)N2CCc3ncnc(C)c3CC2)cn1 | -6.51 |
| Cc1nc(N2CCN(c3ccccc3)CC2)c2c(n1)c(C)nn2C | 7.8 |
| Cc1nc(N2CCCCC2)ncc1-c1cc(O)nc(N2CCCCC2)n1 | 11.8 |
| Cc1nc(NC2CCN(S(=O)(=O)c3ccccc3)CC2)[nH]c(=O)c1C | -3.45 |
| CCOc1cc([C@@H]2N[C@H](c3nccs3)Cc3ccsc32)ccc1OC | 7.94 |
| O=C(C1CCCCC1)N1CCCC([C@@H]2C[C@H](C(F)F)n3ncnc3N2)C1 (some centres not stated) | 1.4 |
| Cc1ccnc(C2CN(c3ncccn3)C2)n1 | 2.55 |
| CC1CCCN(CC(=O)N2CCC(c3ncc4c(n3)CCNC4)CC2)C1 (configuration not stated) | 7.62 |
| O=S(=O)(CCO)CCc1ccccc1Cl | 7.21 |
| CC(C)CC(NC(=O)CN(C)c1cnccn1)c1cccs1 (configuration not stated) | 2.84 |
| Cc1occc1CNc1ncccc1S(N)(=O)=O | -149 |
| CCc1cnccc1C(=O)Nc1ccc(C(N)=O)nc1 | 5.44 |
| COc1ccc(C)nc1NC(=O)CCc1c(C)nn(C)c1C | 0.918 |
| Cc1cc(N2CCCCC2)c(C#N)c(C)n1 | -6.16 |
| Cc1csc(-c2cccc(NC(=O)NCC(C)(C)C(N)=O)c2)n1 | -4.25 |

| Structure (SMILES) | cytotoxicity at 10 µM [%] |
| --- | --- |
| COC(=O)C1CN(Cc2nc(-c3ccccc3)cs2)C[C@@H](C)O1 (some centres not stated) | -0.227 |
| CCN1CCCC1CNC(=O)CCc1cccs1 (configuration not stated) | -9.09 |
| CNC(=O)C(NC(=O)c1c(C)noc1C)c1ccc(F)c(F)c1 (configuration not stated) | -18.3 |
| O=C(NCCCn1cccn1)N1CCCC1c1cccs1 (configuration not stated) | -2.39 |
| Cc1cc(C)cc(CNCCS(=O)(=O)N2CCOCC2)c1 | 1.05 |
| CC(CNC(=O)c1ccc(Cl)cc1F)N1CCN(C)CC1 (configuration not stated) | -8.56 |
| CCc1ncc2c(n1)CN(Cc1cnc(C)cn1)CC2 | -7.51 |
| CCCN1CCCN(c2ncccc2C(=O)N2CCCCC2)CC1 | 0.503 |
| CC(C)c1nc(CNC2CCN(S(C)(=O)=O)CC2)cs1 | -1.53 |
| CNC(=O)C(NC(=O)c1nccn2ccnc12)c1ccc(F)c(F)c1 (configuration not stated) | -12.6 |
| Cc1nc(COC[C@@H]2CC[C@H]3[C@H](CCN3S(C)(=O)=O)O2)cs1 | 5.22 |
| Cc1cc(CN2CC[C@H]3C[C@H](c4nccs4)O[C@@H]3C2)no1 | 3.22 |
| CCC1=N[C@@]2(CC[C@@H]3CN(C(=O)NCc4ccccc4)C[C@@H]32)C(=O)N1C | 1.05 |
| COCc1nc(CNC2CCCC(C)(C)C2)no1 (configuration not stated) | 2.55 |
| C[C@@H]1CN(c2ccc(Cl)cn2)C[C@@]1(O)C1CC1 | -2.81 |
| COc1ccccc1-c1ncc(CN2CCC3(CCNCC3)CC2)cn1 | -1.49 |
| Cn1c(Cn2ccnc2)nnc1C1CCCN(c2ncccn2)C1 (configuration not stated) | -6.33 |
| Cn1c(CCNC(=O)C2CCCN(C3CCOCC3)C2)n[nH]c1=O (configuration not stated) | 2.12 |
| COCCC1CN(c2nc(-c3ccccc3)nc3c2CCNC3)CCO1 (configuration not stated) | -2.98 |
| Cc1ncsc1CCN(C)C(=O)c1c(O)cccc1O | 0.417 |
| CN(CCNC(=O)c1cnc(-c2ccncc2)nc1)S(C)(=O)=O | 5.23 |

| Structure (SMILES) | cytotoxicity at 10 µM [%] |
| --- | --- |
| CSc1cccc(CN(C)C(=O)Cn2ncc(N3CCCC3)cc2=O)c1 | -2.01 |
| O=C(N1CCC(OCc2ccccn2)CC1)C1(c2ccc(F)cc2)CC1 | 0.178 |
| C[C@@H]1CN(c2cccnn2)CC[C@@]1(O)C1CCOCC1 | 2.72 |
| O=C(O)[C@@H]1CN(C2CCOCC2)C[C@H]1C1CC1 | -160 |
| CCCN(Cc1cccc(OCCO)c1)Cc1ccccc1OC | 5.15 |
| Cc1cccc(C(=O)N2CCCCC2c2ccc(CN(C)C)cc2)n1 (configuration not stated) | -19.5 |
| COc1cc(CNC(C)Cn2cccn2)cc(OC)c1 (configuration not stated) | 0.681 |
| COc1ccc(CNCC2CNc3ccnn3C2)cn1 (configuration not stated) | -3.84 |
| CCn1cnnc1C1CCN(C(=O)c2ccc(Cl)cc2OC)CC1 | -1.94 |
| CCC(O)CN1CCN(C(=O)CCc2c(C)noc2Cl)CC1 (configuration not stated) | -8.89 |
| Cc1noc(NC(=O)c2ccc(F)cc2)n1 | -0.481 |
| Cc1noc(C)c1CN(C)C(=O)c1ccc(O)nc1 | -9.71 |
| CC(NC(=O)NCc1ccccc1F)(C(=O)O)c1ccco1 (configuration not stated) | -5.64 |
| Cc1cccc(OCCN2CCC(c3ccnn3CCO)CC2)c1 | -4.87 |
| O=C(c1cc[nH]n1)N1CCCC(c2cc(C(F)(F)F)[nH]n2)C1 (configuration not stated) | -6.97 |
| Cc1cc(F)ccc1NS(=O)(=O)c1cc2c(c(C(=O)O)c1)OCCO2 | -6.56 |
| Cn1ccnc1CN1CCCN(C(=O)c2ccc3[nH]nnc3c2)CC1 | -8.53 |
| CCCN1CCC(CNC(=O)C2(c3cc(C)cc(C)c3)CCC2)C1 (configuration not stated) | -0.185 |
| O=C(C1CCN(Cc2nc(-c3ccco3)no2)CC1)N1CCCC1 | -3.4 |
| O=C(c1sccc1Br)N(Cc1cccnc1)C1CC1 | -4.07 |
| O=C(c1ccnc(-n2ccnc2)c1)N1CCCC(n2ccnc2)C1 (configuration not stated) | 0.956 |

| Structure (SMILES) | cytotoxicity at 10 µM [%] |
| --- | --- |
| COCCCN(CCOC)Cc1nc2c(cnn2C)c(=O)[nH]1 | -5.72 |
| Cc1nn(C)c(Cl)c1C1CCCN1C(=O)c1ccc[nH]1 (configuration not stated) | -8.57 |
| Cc1nccn1C1CCCN(C(=O)c2ccc(N3CCCC3)nn2)C1 (configuration not stated) | -11.2 |
| Cc1ncc2c(n1)CN(CC(=O)Nc1ccncc1)CC2 | -8.7 |
| Cn1ncc2c(=O)[nH]c(CN3CCCC3CC3CCCCC3)nc21 (configuration not stated) | -2.41 |
| CCc1nnc(CN2CCCC(c3cc(C(F)(F)F)[nH]n3)C2)o1 (configuration not stated) | 6.88 |
| CSc1ccsc1C(=O)N1CCN(CC(C)(C)O)CC1 | -3.22 |
| CCOCC(O)CN1CCN(C(=O)CC(C)C)CC1 (configuration not stated) | -6.98 |
| Cc1cnn(CCC(=O)N2CCCC(c3cc(C(N)=O)[nH]n3)C2)c1 (configuration not stated) | -7.32 |
| Cc1cnn(CC2CCCCN2C(=O)c2ccnc(N(C)C)c2)c1 (configuration not stated) | 3.3 |
| CCCNCc1ccc(OCc2ccc3c(c2)OCCO3)cc1 | 3.49 |
| O=C(NCc1ccco1)[C@H]1COC[C@H]2CN(Cc3ccoc3)C[C@H]21 | -70.4 |
| Cc1nc(C)n(CC2CN(Cc3cccnc3)Cc3nccn3C2)n1 (configuration not stated) | -141 |
| O=C(C1CCOC1)N1CCC2(CC1)CN(c1ncccn1)CCO2 (configuration not stated) | -73.2 |
| Cc1ccccc1N1CC2(CCN(Cc3nccn3C)C2)CC1=O (configuration not stated) | -81.3 |
| CN(C)C(=O)CN1C[C@H]2CC[C@@H](C1)N(C(=O)Cc1ccccc1Cl)C2 | -11.2 |
| CNc1nc2cn(C3CC(C)(C)NC(C)(C)C3)c(=O)c-2c[nH]1 | 12 |
| Cc1cccc(-n2cc3[nH]c(=O)n(Cc4cccc(F)c4)n3c2=O)c1 | 1.79 |
| N#Cc1ccccc1CN1C[C@H]2CC[C@@H](C1)N(CC1CC1)C2=O | -11.4 |
